Experiments:
Type in all cases: functional, cell-based
HCT-116 = test: Cytotoxicity against human HCT116 cells assessed as cell growth inhibition after 48 hrs by MTT assay; settings: HCT-116, 48 h
Outline: (§1)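 MTT assay. Cells were seeded at 1×10^4 per well in their medium with 10% FBS and allowed 24 h at 37 °C. Compound diluted in medium was added alongside a vehicle control and left for 48 h. MTT (0.5 mg/mL) was then added for 4 h, formazan dissolved in DMSO, and absorbance read at 570 nm. IC50 is the concentration inhibiting 50% of cells.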

HT-29 = test: Cytotoxicity against human HT-29 cells assessed as cell growth inhibition after 48 hrs by MTT assay; settings: HT-29, 48 h; outline: as §1
MCF7 = test: Cytotoxicity against human MCF7 cells assessed as cell growth inhibition after 48 hrs by MTT assay; settings: MCF7, 48 h; outline: as §1
DU-145 = test: Cytotoxicity against human DU145 cells assessed as cell growth inhibition after 48 hrs by MTT assay; settings: DU-145, 48 h; outline: as §1
PC-3 = test: Cytotoxicity against human PC3 cells assessed as cell growth inhibition after 48 hrs by MTT assay; settings: PC-3, 48 h; outline: as §1
A549 = test: Cytotoxicity against human A549 cells assessed as cell growth inhibition after 48 hrs by MTT assay; settings: A549, 48 h; outline: as §1

Structure (SMILES) | IC50 (HCT-116) | IC50 (HT-29) | IC50 (MCF7) | IC50 (DU-145) | IC50 (PC-3) | IC50 (A549)
COc1cc2c3c(c4cc(OC)c(OC)cc4c2cc1OC)C(c1sccc1C)CC(=O)N3 (stereo unspecified) | > 20 µM | > 20 µM | > 20 µM | 19.6 µM | > 20 µM | 15.4 µM
COc1ccc(C2CC(=O)Nc3c2c2cc(OC)c(OC)cc2c2cc(OC)c(OC)cc32)cc1OC (stereo unspecified) | 8.12 µM | 12.2 µM | > 20 µM | 13.1 µM | > 20 µM | 4.09 µM
COc1cc2c3c(c4cc(OC)c(OC)cc4c2cc1OC)C(c1ccc(F)c(F)c1)CC(=O)N3 (stereo unspecified) | 13.4 µM | 17.9 µM | > 20 µM | > 20 µM | > 20 µM | 7.78 µM
COc1cc2c3c(c4cc(OC)c(OC)cc4c2cc1OC)C(c1ccc2c(c1)OCCO2)CC(=O)N3 (stereo unspecified) | > 20 µM | > 20 µM | > 20 µM | > 20 µM | 18.4 µM | 7.95 µM
COc1cc2c3c(c4cc(OC)c(OC)cc4c2cc1OC)C(c1ccc(F)cc1)CC(=O)N3 (stereo unspecified) | 16.2 µM | 17.4 µM | 12.2 µM | 11.1 µM | 19.9 µM | 6.29 µM
COc1cc2c3c(c4cc(OC)c(OC)cc4c2cc1OC)C(c1cccc(C(F)(F)F)c1)CC(=O)N3 (stereo unspecified) | 15.4 µM | 18.7 µM | > 20 µM | 6.19 µM | 18.5 µM | 5.03 µM
COc1cc2c3c(c4cc(OC)c(OC)cc4c2cc1OC)C(c1ccc(C)cc1)CC(=O)N3 (stereo unspecified) | > 20 µM | > 20 µM | > 20 µM | 16.9 µM | > 20 µM | 16.7 µM
COc1ccc(C2CC(=O)Nc3c2c2cc(OC)c(OC)cc2c2cc(OC)c(OC)cc32)cc1 (stereo unspecified) | > 20 µM | 16.7 µM | > 20 µM | 17 µM | 19.1 µM | 8.94 µM
COc1cc2c3c(c4cc(OC)c(OC)cc4c2cc1OC)C(c1ccc(Br)cc1)CC(=O)N3 (stereo unspecified) | 16.5 µM | 15.5 µM | > 20 µM | > 20 µM | > 20 µM | 7.16 µM
COc1cc2c3c(c4cc(OC)c(OC)cc4c2cc1OC)C(c1ccc(Cl)cc1)CC(=O)N3 (stereo unspecified) | 14.2 µM | 13.8 µM | > 20 µM | 19 µM | > 20 µM | 6.49 µM
COc1cc2c3c(c4cc(OC)c(OC)cc4c2cc1OC)C(c1ccc(O)c(O)c1)CC(=O)N3 (stereo unspecified) | 12.6 µM | 10.3 µM | > 20 µM | > 20 µM | 19.8 µM | 11.6 µM
COc1cc([C@@H]2c3cc4c(cc3[C@@H](O[C@@H]3O[C@@H]5CO[C@@H](C)O[C@H]5[C@H](O)[C@H]3O)[C@H]3COC(=O)[C@H]23)OCO4)cc(OC)c1O [ETOPOSIDE] | 2.6 µM |  | 2.03 µM | 2.13 µM | 5.4 µM | 3.25 µM
COc1cc2c3c(c4cc(OC)c(OC)cc4c2cc1OC)C(c1cccs1)CC(=O)N3 (stereo unspecified) | 13.8 µM | 18.9 µM | > 20 µM | > 20 µM | > 20 µM | 8.5 µM
COc1cccc(C2CC(=O)Nc3c2c2cc(OC)c(OC)cc2c2cc(OC)c(OC)cc32)c1 (stereo unspecified) | > 20 µM | > 20 µM | > 20 µM | 18.9 µM | > 20 µM | > 20 µM
COc1cc2c3c(c4cc(OC)c(OC)cc4c2cc1OC)C(c1cccc(Br)c1)CC(=O)N3 (stereo unspecified) | > 20 µM | > 20 µM | > 20 µM | 18.5 µM | > 20 µM | > 20 µM
COc1cc2c3c(c4cc(OC)c(OC)cc4c2cc1OC)C(c1ccccc1)CC(=O)N3 (stereo unspecified) | > 20 µM | > 20 µM | > 20 µM | 18.8 µM | > 20 µM | > 20 µM
COc1cc2c3c(c4cc(OC)c(OC)cc4c2cc1OC)C(c1cccc2ccccc12)CC(=O)N3 (stereo unspecified) | 17.2 µM | 18.4 µM | > 20 µM | 16.1 µM |  | 14.7 µM
COc1cc2c3c(c4cc(OC)c(OC)cc4c2cc1OC)C(c1ccc(C(C)C)cc1)CC(=O)N3 (stereo unspecified) | > 20 µM | 16 µM | > 20 µM | 18.2 µM | > 20 µM | 8.84 µM
